# Only some compounds are listed: those with a hit (about 3.1% of all), similar ones and a draw of the others.
# miR122 inh = inhibitors of miR-122 in Huh7 cells; hit rate 0.3% among 340,000; Huh7 miR-122 Renilla luciferase sensor, 48 h; neutral wells = 0, positive control = 100; activation (reporter increase), % at 12.5 µM;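 active means mean replicate activation score at least 90 and every replicate individually at or above 90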;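 further: higher luciferase means less miR-122 activity so hits act as miR-122 inhibitors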
# Env fusion inh = blocks HIV Env-driven cell-cell fusion; HeLa-JRFL Env/CEM21 cell fusion, luciferase; inhibition, % at 12.3 µM; hit rate 1.1% among 360,000; AID 651610;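 active means mean replicate inhibition score of at least 50 and every replicate individually at or above 50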;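 further: 0% = plate neutral controls and 100% = maraviroc near 300 nM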
# F508del corr = correctors of CFTR F508del function in bronchial epithelial cells; CFBE cells, YFP halide quenching; stimulated with forskolin plus potentiator P3; % fluorescence drop versus neutral controls; activity (quench increase), % at 7.58 µM; hit rate 0.36% among 350,000;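 active means mean added fluorescence quench of at least 8% versus neutral control, with both replicates also reaching 8%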;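 further: cells transiently co-express mutant CFTR-F508del with the halide-sensitive YFP; corrector assay measuring rescue of mutant channel to the surface after 24 h compound exposure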
# GSIS activator = GLuc luminescence reporter in INS-1E cells, primary screen for activators of glucose-dependent secretion of insulin. INS-1E GLuc reporter insulin secretion, 2-3 h. activation, % at 16.6 µM. hit rate 0.61% among 370,000;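 active means lowest replicate activation of at least 40%, so every replicate reaches that level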;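 further: 0% = median of neutral control wells and 100% = median of IBMX positive control wells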
# rRNA inh HTS = selective bacterial rRNA inhibition in E. coli. E. coli WT GFP vs humanized-ribosome RFP mutants, fluorescence, 24 h; active compounds read low; DMSO median 0, no signal -100. GFP signal change (wild-type ribosome), % (no concentration beside the values). AID 720706. hit rate 1.6% among 350,000;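 active means significant combined selectivity score with lowered wild-type GFP, culture density cut under 30%, mutant RFP and density less affected; inactive means any of these conditions unmet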
# Cneo AK release = causes C. neoformans cell lysis | adenylate kinase release luminescence, 4 h; normalised: neutral wells 0, clomiphene wells 100 | lysis activity, % at 15 µM | hit rate 0.2% among 360,000;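 active means mean lysis activity across replicates of at least 80%, whatever share of replicates individually reach that level; inactive means mean lysis activity below 80%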
#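 Material – Cryptococcus neoformans yeast cells · Quantity – 5 × 10^6 yeast cells/mL · Buffer or medium – YPD medium · Compound – single dose · Timing – 4 h static compound exposure, 37 °C, read 1 h post-reagent · Signal – adenylate kinase release luminescence · Read-out basis – lysis from increased AK signal · Benchmarks – Clomiphene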
# * marks the source's active call; other numbers are inactive results; i = inactive; ? = inconclusive; . = not tested or not shown; [ ] = remark or other dose.
SMILES,miR122 inh,Env fusion inh,F508del corr,GSIS activator,rRNA inh HTS,Cneo AK release
COc1cc(CN2CCCC(N3CCc4ccccc4C3)C2)c(Cl)cc1O (stereo not given),0,4,5,-30,10,1
COc1cccc([C@@H]2CC=C(C(=O)O)[C@H](c3cccc(Cl)c3)N2S(=O)(=O)c2ccc(C)cc2)c1,.,4,2,-13,-32*,-5
CC(C(=O)NC1C=CS(=O)(=O)C1)N1C(=O)/C(=C\c2ccccc2)SC1=S (stereo not given),-5,5,3,15,-16*,-1
CCOC(=O)CNC(=O)CSc1ccc2nnc(-c3ccc(F)cc3)n2n1,.,1,-2,7,10,.
COc1ccc(C(=O)N[C@H](C(=O)Nc2nc3ccccc3[nH]2)C(C)C)cc1,117*,i,3,17,16,-14
CCc1ccc(OCC(=O)NC(=S)Nc2ccc(C)cc2C)c(Br)c1,-4,?,.,41*,.,8
CC1=C(C(=O)OC2CCCC2)C(c2coc3ccccc3c2=O)C2=C(CC(C)(C)CC2=O)N1 (stereo not given),-6,21,-1,-13,-22*,-1
COc1ccccc1CNC(=O)C[C@H]1C[C@@H]2c3cc(NS(=O)(=O)c4ccc(F)cc4)ccc3O[C@@H]2[C@H](CO)O1,1[16.7 µM],94*[16.7 µM],0,1,-7,-24
CCCNC(=O)N1CC2(CCN(C)CC2)c2c(n(C)c3cc(OC)ccc23)[C@@H]1CO,.,.,.,11,10,.
COc1ccc(/C=C2/N=C(SCC(=O)Nc3cc(C)on3)N(c3ccccc3)C2=O)cc1,-9,.,1,10,12,34
COc1cc(OC)c(C2=NOC(C(=O)N3CCN(C(=O)c4ccco4)CC3)C2)cc1Cl (stereo not given),.,29,1,8,-10,0
Cc1nc(SCc2nc3cc(Cl)c(F)cc3[nH]2)c2oc3ccccc3c2n1,4,66*,1,11,2,-1
Cc1ccc(S(=O)(=O)Nc2ccc3c(c2)C(=O)N([C@@H](C)CO)C[C@H](C)[C@@H](CN(C)S(=O)(=O)c2ccc(C)cc2)OCCCC[C@@H](C)O3)cc1,34[16.7 µM],-86[16.7 µM],2,-38,4,-3
FC(F)(F)c1cccc(NC(=S)Nc2cccc(NC(=S)Nc3cccc(C(F)(F)F)c3)n2)c1,5,-9,1,14,-46*,-8
CO[C@@H]1CN(C)C(=O)c2ccc(NC(=O)NC3CCCCC3)cc2OC[C@@H](C)NC[C@H]1C,.,-16[16.7 µM],0,-5,3,-1
COc1ccc(S(=O)(=O)Nc2ccc3c(c2)C(=O)N([C@@H](C)CO)C[C@H](C)[C@@H](CN(C)Cc2ccc(Cl)c(Cl)c2)OCCCC[C@H](C)O3)cc1,-7[16.7 µM],59*[16.7 µM],5,-21,2,47
C[C@H](CO)N1C[C@H](C)[C@@H](CN(C)C(=O)NC2CCCC2)Oc2ncc(-c3ccccc3)cc2C1=O,24[16.7 µM],15[16.7 µM],4,0,-1,6
COC(=O)c1scc(S(=O)(=O)C(C)C)c1N/N=C(\C#N)C(=O)c1ccc(Cl)cc1,.,0,-1,-56,-43*,.
CN(C)CCCNc1c2ccccc2nc2ccccc12,-8,-84,18*,-25,5,-2
Cc1ccc(NC(=O)Cn2c(=O)cnc3ccccc32)cc1S(=O)(=O)N1CCCCC1,9,8,2,-20,-7,1
CCn1c(=O)[nH]c(=O)c2c(N)c(C(=O)c3cc(F)ccc3F)sc21,4,8,7,55*,-1,-4
COc1ccc(CN(C)C[C@@H]2Oc3ccc(NS(=O)(=O)c4ccc(OC)cc4)cc3CC(=O)N([C@@H](C)CO)C[C@@H]2C)cc1,7[16.7 µM],-5[16.7 µM],7,-7,3,-2
COc1ccc(CN(C)C[C@@H]2OCCCC[C@@H](C)Oc3ccc(NC(=O)Nc4ccccc4)cc3C(=O)N([C@@H](C)CO)C[C@@H]2C)cc1,21[16.7 µM],-14[16.7 µM],-3,-32,-1,41
C[C@H](CO)N1C[C@H](C)[C@H](CN(C)C(=O)Nc2ccc3c(c2)OCO3)Oc2ccc(NC(=O)NC3CCCCC3)cc2C1=O,-2[16.7 µM],-5[16.7 µM],0,-19,-7,8
O=C1c2[nH]nc(-c3ccccc3)c2C(c2ccccc2)N1c1ccccc1 (stereo not given),.,-19,-2,49*,4,.
SMILES,miR122 inh,Env fusion inh,F508del corr,GSIS activator,rRNA inh HTS,Cneo AK release
Cc1ccc(S(=O)(=O)Nc2ccc3c(c2)C(=O)N([C@@H](C)CO)C[C@H](C)[C@@H](CN(C)C(=O)Nc2ccc4c(c2)OCO4)OCCCC[C@H](C)O3)cc1,8[16.7 µM],0[16.7 µM],-4,-32,-1,-2
O=C(Nc1ccccc1C(=O)O)c1cc(S(=O)(=O)N2CCCCCC2)ccc1Cl,.,-1,0,-5,-44*,-2
Cc1noc(C)c1NC(=O)Nc1ccc2c(c1)CC(=O)N([C@H](C)CO)C[C@H](C)[C@@H](CN(C)S(=O)(=O)c1cn(C)cn1)O2,-4[16.7 µM],0[16.7 µM],0,10,2,0
Cc1ccc(C(=O)OC(C(=O)Nc2ccc(Cl)cc2C(F)(F)F)c2ccccc2)cc1 (stereo not given),.,-34,.,.,.,.
C[C@H]1CN([C@@H](C)CO)C(=O)Cc2cc(NC(=O)Cc3cn(C)c4ccccc34)ccc2O[C@@H]1CN(C)Cc1ccncc1,4[16.7 µM],.,4,2,-2,0
COc1cccc(S(=O)(=O)N(C)C[C@H]2Oc3cc(C4=CCCC4)ccc3S(=O)(=O)N([C@H](C)CO)C[C@@H]2C)c1,-6[16.7 µM],63*[16.7 µM],-3,14,3,-5
COc1cccc(-c2cnc3c(c2)C(=O)N([C@@H](C)CO)C[C@H](C)[C@H](CN(C)C(=O)CN(C)C)O3)c1,63[16.7 µM],-1[16.7 µM],2,11,4,-9
COCC(=O)N1C[C@@H](C)[C@H](OC)CN(C)C(=O)c2ccc(NC(=O)c3ccccc3)cc2OC[C@H]1C,1[16.7 µM],.,-4,-5,-1,-6
CC(C)CC#Cc1ccc([C@@H]2[C@@H](CO)N3C(=O)CN(C(=O)NC(C)C)C[C@H]23)cc1,.,.,.,-3,-5,.
CC(C)c1cccc(C(C)C)c1NC(=S)Nc1cccc(Cl)c1,1,4,1,-7,-26*,2
C#CCOCCOCCOCCNc1nc(N2CCN(C(=O)CCCCCCCCCCNC(=O)[C@H]([C@@H](C)CC)n3cc(CCCCN=C(N)N)nn3)CC2)nc(N2CCN(C(=O)CCCCCCCCCCNC(=O)[C@@H]([C@H](C)O)n3cc(C)nn3)CC2)n1,-5,.,.,-34,-40*,0
Clc1ccccc1-c1nc2nc3ccccc3nc2n1-c1ccc2c(c1)OCO2,2,-46,-1,-4,-26*,3
COc1ccc(S(=O)(=O)Nc2ccc3c(c2)C(=O)N([C@@H](C)CO)C[C@@H](C)[C@@H](CN(C)S(=O)(=O)c2cn(C)cn2)OCCCC[C@@H](C)O3)cc1,50[16.7 µM],-32[16.7 µM],0,3,-5,5
O=C(c1cccnc1)N1CC2(C1)[C@@H](c1ccccc1)[C@H](CO)N2Cc1cccnc1,.,10[16.7 µM],-3,3,2,.
C[C@H]1CN([C@@H](C)CO)C(=O)Cc2cc(NC(=O)Nc3ccccc3)ccc2O[C@H]1CN(C)CC1CCCCC1,-21[16.7 µM],.,-1,-25,-1,1
C=CCn1c(SCC(=O)c2ccc(O)c(O)c2)nnc1-c1cccc(C)c1,-15,3,3,33,-27*,1
